CFTR F508del cor = CFTR F508del correction in bronchial cells. activity (quench increase), % at 7.58 µM. actives 0.36% (n = 350,000). AID 720511. CFBE cells, YFP halide quenching; stimulated with forskolin plus potentiator P3; % fluorescence drop versus neutral controls;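 active means mean added fluorescence quench of at least 8% versus neutral control, with both replicates also reaching 8%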;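 further: cells transiently co-express mutant CFTR-F508del with the halide-sensitive YFP; corrector assay measuring rescue of mutant channel to the surface after 24 h compound exposure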
DNMT1 block = blocks human DNA methyltransferase DNMT1. actives 0.83% (n = 360,000). inhibition (reported as % activation of signal), % at 10 µM. DNMT1 molecular beacon, Hinp1I cleavage, fluorescence. P26358; in the data active means inhibition above about 50%
SUMO1 PPI mod = SUMO1-SIM interaction modulation; actives 0.33% (n = 360,000); inhibition, % at 20 µM; P63165; SUMO1 binding to a labelled peptide, TR-FRET, 1 h; in the data active means inhibition above about 37%
Target sequence (P63165 whole entry, looked up): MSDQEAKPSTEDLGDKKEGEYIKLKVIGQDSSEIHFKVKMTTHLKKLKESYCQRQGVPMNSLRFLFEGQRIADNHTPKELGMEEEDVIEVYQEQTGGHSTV
STEP block = blocks human striatal-enriched tyrosine phosphatase; P54829; inhibition, % at 20 µM; actives 0.25% (n = 360,000); AID 588621; recombinant STEP, OMFP fluorogenic substrate, fluorescence;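 active means inhibition at 20 µM, scaled per plate between control wells, above about 37%, limit read from the data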;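 further: 0% = DMSO with enzyme and substrate and 100% = substrate only without enzyme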
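Test system: STEP tyrosine phosphatase / Reagent: OMFP at 25 µM / Doses: 20 µM, 1% DMSO / Read-out: percent inhibition scaled to no-enzyme and uninhibited-enzyme controls, plate-pattern corrected / Detection: FITC-channel fluorescence of OMFP product / Medium: Bis-Tris buffer pH 6.0, 2.5 mM DTT, 0.005% Tween 20 / Schedule: 20 min at room temperature, dark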
Scp1 inh = inhibitors of human Scp-1 phosphatase; Q9GZU7; actives 0.88% (n = 340,000); inhibition, % at 20 µM; Recombinant Scp1, phosphopeptide, malachite green phosphate absorbance; AID 493091;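 active means inhibition above about 50% at 20 µM, limit read from the data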;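 further: plate controls were DMSO wells with enzyme for no effect and wells lacking enzyme for full effect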
Target sequence (Q9GZU7 76-261 limits assumed): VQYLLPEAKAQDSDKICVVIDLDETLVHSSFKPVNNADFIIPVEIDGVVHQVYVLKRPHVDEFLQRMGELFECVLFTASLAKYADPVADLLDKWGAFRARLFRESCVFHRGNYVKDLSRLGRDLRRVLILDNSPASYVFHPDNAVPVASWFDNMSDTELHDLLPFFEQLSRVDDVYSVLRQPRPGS
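Material – SCP-1 phosphatase catalytic domain, residues 76-261 · Buffer or medium – Acidic Tris acetate buffer with magnesium and detergent · Also added – Phospho 17-mer peptide substrate · Compound – single 20 µM dose, 1% DMSO · Times – 45 min room-temperature reaction, 5 min colour, 30 min stabiliser · Technique – Phosphate-binding colour reagent, absorbance read at 630 nm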
LMPTP block = LMPTP (human) inhibition | P24666 | recombinant LMPTP-A, OMFP fluorogenic substrate, fluorescence intensity | inhibition, % at 20 µM | actives 0.22% (n = 360,000) | AID 651560;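 active means compounds that cut the enzyme signal by at least half of the control window in the single-dose screen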;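 further: plate controls were DMSO wells with enzyme plus substrate for no effect and substrate without enzyme for full effect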
Target sequence (P24666 whole entry, looked up): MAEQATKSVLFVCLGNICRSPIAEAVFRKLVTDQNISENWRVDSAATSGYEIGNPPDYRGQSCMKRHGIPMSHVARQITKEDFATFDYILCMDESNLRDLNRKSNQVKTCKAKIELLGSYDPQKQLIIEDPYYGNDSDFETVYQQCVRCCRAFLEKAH
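Test system – LMPTP-A phosphatase enzyme · Quantity – 0.625 nM LMPTP-A final · Reagent – OMFP substrate, 400 µM final · Dosing – one test concentration per compound, 20 µM, with 3% DMSO overall · Timing – 50 min enzyme reaction at room temperature, protected from light · Detection – fluorescence intensity · Controls – substrate-only low control, DMSO enzyme-plus-substrate high control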
* = called active by the depositor; x = no result given; ! = not active in a repeat. Compounds with a hit are over-represented: about 1.6% of the library has one in this group of screens.

SMILES | CFTR F508del cor | DNMT1 block | SUMO1 PPI mod | STEP block | Scp1 inh | LMPTP block
O=C(Nc1ccc2c(c1)[C@H]1C[C@H](CC(=O)N3CCOCC3)O[C@@H](CO)[C@H]1O2)NC1CCCCC1 | -2 | x | x | x | x | x
CCC(=O)N(C)C[C@H]1Oc2cc(-c3ccc(OC)cc3)ccc2S(=O)(=O)N([C@@H](C)CO)C[C@H]1C | -1 | x | x | x | x | x
C[C@H]1CN([C@@H](C)CO)C(=O)c2cccc(NC(=O)C3CC3)c2O[C@@H]1CN(C)Cc1ccc(Cl)c(Cl)c1 | 1 | x | x | x | x | x
NS(=O)(=O)c1ccc2nc(NC(=O)c3ccc4c(c3)OCCO4)sc2c1 | 8.9* | 0 | 12 | -2 | -5 | -1
COCC(=O)N(C)C[C@@H]1Oc2cc(C#CC3CCCC3)ccc2S(=O)(=O)N([C@@H](C)CO)C[C@H]1C | -2 | x | x | x | x | x
CCOC(=O)[C@H](CCc1ccccc1)N[C@@H](C)C(=O)N1[C@H](C(=O)O)C[C@@H]2CCC[C@@H]21 | 12* | 2 | 4 | 8 | -6 | -1
C[C@@H]1CCCCO[C@@H](CN(C)C(=O)c2ccccc2)[C@H](C)CN([C@@H](C)CO)C(=O)c2cc(N(C)C)ccc2O1 | -5 | x | x | x | x | x
CCNC(=O)C[C@H]1CC[C@H]2[C@@H](COC[C@H](O)CN2C(=O)Nc2c(C)noc2C)O1 | 2 | x | x | x | x | x
CO[C@H]1CN(C)C(=O)c2cc(NC(=O)C3CC3)ccc2OC[C@H](C)NC[C@@H]1C | 1 | x | x | x | x | x
CCn1cc(C(=O)O)c(=O)c2cc(F)c(N3CCN(C(=S)NC(=O)c4ccccc4C)CC3)cc21 | 1 | 0 | 11 | 4 | -16 | 64*
O=C(O)C1Nc2c(C(F)(F)F)ccc(Cl)c2C2C=CCC12 (stereo unspecified) | 2 | 7 | -2 | 3 | 2 | -1
CC(C)NC(=O)N[C@H]1CC[C@@H](CC(=O)N2CCCCC2)O[C@@H]1CO | -2 | x | x | x | x | x
CNC(=O)C[C@@H]1CC[C@H]2[C@@H](COC[C@@H](O)CN2C(=O)c2ccccn2)O1 | 6 | x | x | x | x | x
CC(=O)N1CCCCN2[C@@H](CO)[C@H](c3ccc(-c4cccc(C(=O)N(C)C)c4)cc3)[C@@H]2C1 | -1 | x | x | x | x | x
O=C1c2cccc(NCCCNCCO)c2C(=O)c2cccc(NCCCNCCO)c21 | 13* | -100 | -36 | 13 | -5 | 10
CCC(=O)c1ccc(OCC(=O)OCC(=O)c2c(N)n(C)c(=O)n(C)c2=O)cc1 | -1 | 5 | 1 | -1 | -4 | -2
C[C@@H]1CN([C@H](C)CO)C(=O)Cc2cc(NS(=O)(=O)c3ccccc3)ccc2O[C@H]1CN(C)S(=O)(=O)c1cccs1 | -2 | x | x | x | x | x
CC(=O)O[C@H]1C(=O)[C@@]2(C)[C@H]([C@H](OC(=O)c3ccccc3)[C@]3(O)C[C@H](OC(=O)[C@H](O)C(NC(=O)c4ccccc4)c4ccccc4)C(C)=C1C3(C)C)[C@]1(OC(C)=O)CO[C@@H]1C[C@@H]2O (stereo partly specified) | 11* | -6 | 3 | -1 | -14 | 1
CC1Cc2ccccc2N1S(=O)(=O)c1cccc(C(=O)N2CCN(c3ncccn3)CC2)c1 (stereo unspecified) | 8.5* | -5 | -4 | 3 | 9 | 1
CCC(c1nnc(SCc2nc3ccccc3s2)n1Cc1ccccc1)N(C)C (stereo unspecified) | x | -5 | -1 | 2 | -6 | 1
CCOc1ccccc1/C=C/c1nc2ccccc2[nH]c1=O | -3 | 81* | -10 | 1 | -7 | 2
C#CCOCCOCCOCCNc1nc(N2CCN(C(=O)CCCCCCCCCCNC(=O)[C@H]([C@@H](C)CC)n3cc(CCCCN=C(N)N)nn3)CC2)nc(N2CCN(C(=O)CCCCCCCCCCNC(=O)[C@H](CO)n3cc(CCCCCN)nn3)CC2)n1 | x | -81 | 47* | 14 | 35 | 6
CCn1c(SC(C)C(=O)NCC2CCCO2)nc2ccccc21 (stereo unspecified) | 15* | 4 | 5 | -1 | -4 | 0
O=C(Nc1cccc([N+](=O)[O-])c1)c1cc2ccccc2cc1O | -3 | 2 | 33 | 5 | 89* | 4
NC(=O)c1ccsc1NC(=O)COC(=O)c1cc(=O)[nH]c2ccccc12 | 0 | 2 | 49* | -1 | 4 | 6
SMILES | CFTR F508del cor | DNMT1 block | SUMO1 PPI mod | STEP block | Scp1 inh | LMPTP block
COc1cc(-c2noc(C)c2/C=C/c2ccc(C(=O)O)cc2)cc(OC)c1OC | -5 | 61* | -3 | 2 | 16 | 2
COc1ccc2c3c([nH]c2c1)[C@H](CO)N(C(C)=O)CC31CCN(C(=O)Nc2ccccc2F)CC1 | 1 | x | x | x | x | x
O=C(Nc1cccc(S(=O)(=O)NC2=NCCCCC2)c1)c1cc(-c2ccco2)nc2ccccc12 | 4 | 97* | 12 | 0 | 90* | 35
COCC(=O)Nc1ccc2c(c1)C(=O)N(C)C[C@H](OC)[C@@H](C)CN(Cc1cccc(F)c1)[C@H](C)CO2 | -2 | x | x | x | x | x
COc1ccc(CNC(=O)C[C@@H]2C[C@H]3c4cc(NS(=O)(=O)c5ccc(F)cc5)ccc4O[C@H]3[C@H](CO)O2)cc1 | -1 | x | x | x | x | x
CN1C(=O)c2cc(NC(=O)c3ccc(Cl)cc3)ccc2OC[C@@H]2O[C@H](CC(=O)NCc3cccc(F)c3)CC[C@H]21 | 12* | x | x | x | x | x
COc1ccc2cc(C(=O)Nc3ccccc3)sc(=O)c2c1OC | x | 6 | -10 | 8 | 36 | 2
O=C(Cc1ccccn1)NCC[C@@H]1CC[C@H](NC(=O)Nc2ccc(C(F)(F)F)cc2)[C@H](CO)O1 | 12* | x | x | x | x | x
Cc1ccc(Cn2nc(C)c(NC(=O)CSc3nc4c(c(C(F)(F)F)n3)CCc3ccccc3-4)c2C)cc1 | x | 39 | -8 | 1 | 7 | 0
C[C@H](CO)N1C[C@H](C)[C@H](CN(C)C(=O)NC2CCCCC2)OCCCC[C@H](C)Oc2ccc(NC(=O)Nc3cccc4ccccc34)cc2C1=O | -1 | x | x | x | x | x
O=C(O)c1c2c(nc3ccc(S(=O)(=O)N4CCC(C(=O)NC5CCCCCC5)CC4)cc13)CCCC2 | -4 | 3 | 42* | 1 | 32 | 1
C[C@@H](NC(=O)C[C@@H]1CC[C@@H](NC(=O)C2CCOCC2)[C@H](CO)O1)c1ccccc1 | 1 | x | x | x | x | x
CO[C@H]1CN(C)C(=O)c2cc(NC(=O)C3CCC3)ccc2OC[C@@H](C)N(C(=O)CN(C)C)C[C@H]1C | 2 | x | x | x | x | x
COc1ccc(S(=O)(=O)NCc2ccccn2)cc1NC(=O)c1ccccc1F | 8.6* | 2 | -1 | -1 | -2 | 0
O=c1c2cc(F)ccc2sn1-c1ccccc1 | -2 | -7 | -1 | 1 | 92* | -2
C[C@H](CO)N1C[C@H](C)[C@@H](CN(C)C(=O)Nc2ccc(C(F)(F)F)cc2)OCCCC[C@H](C)Oc2ccc(NC(=O)Nc3ccc(F)cc3)cc2C1=O | 9.3* | x | x | x | x | x

High-throughput results as filed in PubChem BioAssay.
